Source: ChEMBL document CHEMBL4368933, “Structure-activity relationship of leucyladenylate sulfamate analogues as leucyl-tRNA synthetase (LRS)-targeting inhibitors of Mammalian target of rapamycin complex 1 (mTORC1)” (Bioorg Med Chem, 2019)
The source made the active and inactive calls. No cut-off for these calls is given here.

Tests used:
[1] = biological target: Leucine--tRNA ligase, cytoplasmic (Homo sapiens) (UniProt Q9P2J5); assay: Inhibition of Leucyl-tRNA synthetase-mediated mTORC1 signaling activation in human HEK293 cells assessed as reduction in leucine-induced S6K phosphorylation at 200 uM preincubated for 50 mins followed by leucine-stimulation and measured after 10 mins by Western blot analysis; type: cell-based
Sequence of Leucine--tRNA ligase, cytoplasmic (Homo sapiens) (Q9P2J5 whole entry, looked up): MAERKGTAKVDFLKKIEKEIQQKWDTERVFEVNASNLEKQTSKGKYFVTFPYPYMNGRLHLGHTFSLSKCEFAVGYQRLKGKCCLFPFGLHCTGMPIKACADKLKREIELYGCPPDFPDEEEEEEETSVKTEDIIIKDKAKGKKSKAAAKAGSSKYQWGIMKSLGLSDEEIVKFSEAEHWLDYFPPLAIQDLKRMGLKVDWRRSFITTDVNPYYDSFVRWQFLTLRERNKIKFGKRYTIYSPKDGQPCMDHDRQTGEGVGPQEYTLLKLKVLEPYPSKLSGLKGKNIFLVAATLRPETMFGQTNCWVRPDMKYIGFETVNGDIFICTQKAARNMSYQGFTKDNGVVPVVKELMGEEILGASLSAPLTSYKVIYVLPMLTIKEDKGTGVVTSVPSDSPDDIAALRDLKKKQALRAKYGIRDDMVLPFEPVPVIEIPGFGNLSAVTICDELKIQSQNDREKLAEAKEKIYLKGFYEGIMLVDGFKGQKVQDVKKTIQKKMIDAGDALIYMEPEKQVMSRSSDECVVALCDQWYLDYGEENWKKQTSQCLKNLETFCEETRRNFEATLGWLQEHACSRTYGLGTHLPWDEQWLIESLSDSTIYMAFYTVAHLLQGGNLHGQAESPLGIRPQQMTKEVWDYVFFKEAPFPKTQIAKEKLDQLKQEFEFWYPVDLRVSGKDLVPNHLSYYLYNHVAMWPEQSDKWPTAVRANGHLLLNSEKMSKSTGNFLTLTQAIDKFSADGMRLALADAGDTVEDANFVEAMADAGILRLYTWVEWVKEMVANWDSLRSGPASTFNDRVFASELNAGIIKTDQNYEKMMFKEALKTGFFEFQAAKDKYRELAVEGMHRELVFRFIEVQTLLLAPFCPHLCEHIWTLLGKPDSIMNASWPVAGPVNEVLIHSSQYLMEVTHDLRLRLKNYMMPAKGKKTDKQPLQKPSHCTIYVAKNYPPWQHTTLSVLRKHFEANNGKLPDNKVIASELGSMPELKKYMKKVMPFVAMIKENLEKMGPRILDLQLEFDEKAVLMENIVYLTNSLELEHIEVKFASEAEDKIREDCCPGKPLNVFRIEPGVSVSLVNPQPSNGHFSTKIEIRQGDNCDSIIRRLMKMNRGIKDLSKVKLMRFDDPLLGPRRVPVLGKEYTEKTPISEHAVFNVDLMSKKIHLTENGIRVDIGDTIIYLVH
Method in brief: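 HEK293 cells pretreated with test agent at a fixed 200 µM, alongside rapamycin (100 nM) and leucinol (800 µM) as references. mTORC1 then activated by adding leucine for 10 min. S6K phosphorylation read by Western blot.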

HEK293 = assay: Effect on leucine-induced AKT levels in human HEK293 cells at 200 uM preincubated for 50 mins followed by leucine-stimulation and measured after 10 mins by Western blot analysis; type: functional, cell-based
mTORC2 (Homo sapiens) = mTORC2 (Homo sapiens) (UniProt P42345+Q6R327+Q9BVC4+Q9BPZ7); assay: Inhibition of mTORC2 signaling in human HEK293 cells assessed as reduction in leucine-induced AKT phosphorylation at 200 uM preincubated for 50 mins followed by leucine-stimulation and measured after 10 mins by Western blot analysis; type: cell-based
SK-HEP1 = assay: Antiproliferative activity against human SKHEP1 cells after 72 hrs by SRB assay; type: functional, cell-based; conditions: SK-HEP1, 72 h
Method in brief: (§1)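 Colorimetric growth assay with IC50 values derived; etoposide as positive control. Cell lines: A549 (lung cancer), HCT116 (colon cancer), MDA-MB-231 (breast cancer), SK-Hep-1 (liver cancer), SNU638 (stomach cancer), MRC5 (normal lung […]).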

MRC5 = assay: Antiproliferative activity against human MRC5 cells after 72 hrs by SRB assay; type: cell-based; conditions: MRC5, 72 h; method in brief: as §1
MDA-MB-231 = assay: Antiproliferative activity against human MDA-MB-231 cells after 72 hrs by SRB assay; type: functional, cell-based; conditions: MDA-MB-231, 72 h; method in brief: as §1
SNU-638 = assay: Antiproliferative activity against human SNU638 cells after 72 hrs by SRB assay; type: functional, cell-based; conditions: SNU-638, 72 h; method in brief: as §1
HCT-116 = assay: Antiproliferative activity against human HCT116 cells after 72 hrs by SRB assay; type: functional, cell-based; conditions: HCT-116, 72 h; method in brief: as §1
A549 = assay: Antiproliferative activity against human A549 cells after 72 hrs by SRB assay; type: functional, cell-based; conditions: A549, 72 h; method in brief: as §1

| Structure (SMILES) | inhibition [1] | other results |
| --- | --- | --- |
| Nc1ncnc2c1ncn2[C@@H]1O[C@H](COS(=O)(=O)NC(=O)c2cc(C3CC3)n[nH]2)[C@@H](O)[C@H]1O | inactive | – |
| CNc1ncnc2c1ncn2[C@@H]1O[C@H](COS(=O)(=O)NC(=O)[C@@H](Cl)CC(C)C)[C@@H](O)[C@H]1O | inactive | – |
| CC(C)C[C@H](O)C(=O)NS(=O)(=O)OC[C@H]1O[C@@H](n2cnc3c(N)nc(Cl)nc32)[C@H](O)[C@@H]1O | inactive | – |
| CC(C)[C@H](O)[C@@H](O)C(=O)NS(=O)(=O)OC[C@H]1O[C@@H](n2cnc3c(N)ncnc32)[C@H](O)[C@@H]1O | inactive | Activity (HEK293): inactive; inhibition (mTORC2 (Homo sapiens)): inactive |
| CC(C)[C@@H](O)[C@H](O)C(=O)NS(=O)(=O)OC[C@@H]1C[C@@H](O)[C@H](n2cnc3c(N)ncnc32)O1 | inactive | Activity (HEK293): inactive; inhibition (mTORC2 (Homo sapiens)): inactive |
| CC(C)[C@@H](O)[C@H](O)C(=O)NS(=O)(=O)OC[C@H]1O[C@@H](n2cnc3c(=O)[nH]cnc32)[C@H](O)[C@@H]1O | Active | IC50 (SK-HEP1): > 20 µM; IC50 (MRC5): > 20 µM; IC50 (MDA-MB-231): > 20 µM; IC50 (SNU-638): > 20 µM; IC50 (HCT-116): > 20 µM; IC50 (A549): > 20 µM |
| CC(C)C[C@H](S)C(=O)NS(=O)(=O)OC[C@H]1O[C@@H](n2cnc3c(N)ncnc32)[C@H](O)[C@@H]1O | Active | – |
| O=C(NS(=O)(=O)OC[C@H]1O[C@@H](n2cnc3c(=O)[nH]cnc32)[C@H](O)[C@@H]1O)[C@@H](O)[C@H](O)C1CC1 | inactive | – |
| COc1cc([C@@H]2c3cc4c(cc3[C@@H](O[C@@H]3O[C@@H]5CO[C@@H](C)O[C@H]5[C@H](O)[C@H]3O)[C@H]3COC(=O)[C@H]23)OCO4)cc(OC)c1O [ETOPOSIDE] | – | IC50 (SK-HEP1): 0.41 µM; IC50 (MRC5): 12.7 µM; IC50 (MDA-MB-231): 3.38 µM; IC50 (SNU-638): 0.34 µM; IC50 (HCT-116): 1.22 µM; IC50 (A549): 0.47 µM |
| CC(C)[C@H](O)[C@@H](O)C(=O)NS(=O)(=O)OC[C@H]1O[C@@H](n2cnc3c(N)ncnc32)C[C@@H]1O | inactive | – |
| CO[C@H](C(=O)NS(=O)(=O)OC[C@H]1O[C@@H](n2cnc3c(N)ncnc32)[C@H](O)[C@@H]1O)[C@H](OC)C(C)C | inactive | – |
| CC(C)C[C@H](Cl)C(=O)NS(=O)(=O)OC[C@H]1O[C@@H](n2cnc3c(N)ncnc32)[C@H](O)[C@@H]1O | inactive | – |
| Nc1ncnc2c1ncn2[C@@H]1O[C@H](COS(=O)(=O)NC(=O)[C@@H](O)[C@H](O)C2CC2)[C@H]2NC(=O)O[C@H]21 | Active | – |
| CO[C@H](C(=O)NS(=O)(=O)OC[C@H]1O[C@@H](n2cnc3c(N)ncnc32)C[C@@H]1O)[C@H](O)C(C)C | inactive | – |
| CC(C)/C=C/C(=O)NS(=O)(=O)OC[C@H]1O[C@@H](n2cnc3c(N)ncnc32)[C@H](O)[C@@H]1O | Active | – |
| CC(C)c1cc(C(=O)NS(=O)(=O)OC[C@H]2O[C@@H](n3cnc4c(N)nc(I)nc43)[C@H](O)[C@@H]2O)[nH]n1 | inactive | – |
| CC(C)C[C@@H](O)C(=O)NS(=O)(=O)OC[C@H]1O[C@@H](n2cnc3c(=O)[nH]cnc32)[C@H](O)[C@@H]1O | inactive | – |
| CC(C)C[C@H](N)CO | Active | – |
| CC(C)[C@@H](O)[C@H](O)C(=O)NS(=O)(=O)OC[C@H]1O[C@@H](n2cnc3c(N)ncnc32)[C@@H](O)[C@@H]1O | inactive | – |
| CC(C)C[C@H](N)C(=O)NS(=O)(=O)OC[C@H]1O[C@@H](n2cnc3c(N)ncnc32)[C@H](O)[C@@H]1N | inactive | – |
| CC(C)C[C@H](O)C(=O)NS(=O)(=O)OC[C@H]1O[C@@H](n2cnc3c(N)ncnc32)[C@@H](O)[C@@H]1O | Active | – |
| CN[C@@H](CC(C)C)C(=O)NS(=O)(=O)OC[C@H]1O[C@@H](n2cnc3c(N)ncnc32)[C@H](O)[C@@H]1O | inactive | – |
| Nc1ncnc2c1ncn2[C@@H]1O[C@H](COS(=O)(=O)NC(=O)[C@@H](O)[C@H](O)C2CC2)[C@@H](O)[C@@H]1O | Active | IC50 (SK-HEP1): 7.26 µM; IC50 (MRC5): > 20 µM; IC50 (MDA-MB-231): 17.8 µM; IC50 (SNU-638): 5.7 µM; IC50 (HCT-116): 9.14 µM; IC50 (A549): 6.93 µM |
